Rows were chosen to be rich in hits. Some 1.4% of all compounds tested hit in one or more screens of this group.
CHT block – inhibitors of human choline transporter CHT; B-score at 10 µM; AID 488975, 2010; actives 0.86% (n = 310,000); High affinity choline transporter 1 (Homo sapiens), Q9GZV3; CHT-expressing cells, membrane potential dye, choline response; stronger effect = lower value;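 active means B-score over 3 SD under the library average, and starting fluorescence ratio not unusually high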;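 further: choline stimulus applied at its EC90 after an EC20 pre-addition; B-score computed on integrated fluorescence ratio after choline addition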
ABCB6 inh MLPCN – ABCB6 transporter inhibitors, primary screen, K562-ABCB6 cells, flow cytometry, MLPCN library; ATP-binding cassette sub-family B member 6 (Homo sapiens), Q9NP58; K562-ABCB6 porphyrin accumulation, 1 h; stronger effect = lower value; fluorescence ratio to DMSO, % at 10 µM; actives 0.19% (n = 360,000);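 active means fluorescence ratio to DMSO below 75%, the collection mean minus 3 SD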;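 further: signal is porphyrin accumulated inside mitochondria; 100% equals median channel fluorescence of DMSO control wells; lower ratio means ABCB6 inhibition with less porphyrin fluorescence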
TNAP inh hiacc – human TNAP enzyme inhibitors, primary screen, biochemical, luminescent, high phosphate acceptor level, uHTS; AID 1135, 2008; purified TNAP, CDP-star luminescence, 1 M DEA; inhibition, % at 20 µM; Alkaline phosphatase, tissue-nonspecific isozyme (Homo sapiens), P05186; actives 0.03% (n = 200,000);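 active means over 50% inhibition of tissue-nonspecific alkaline phosphatase at 20 µM in the single-dose screen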;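 further: plate controls were DMSO wells for no effect and EDTA-quenched wells as full inhibition for full effect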
Target sequence (P05186 whole entry, looked up): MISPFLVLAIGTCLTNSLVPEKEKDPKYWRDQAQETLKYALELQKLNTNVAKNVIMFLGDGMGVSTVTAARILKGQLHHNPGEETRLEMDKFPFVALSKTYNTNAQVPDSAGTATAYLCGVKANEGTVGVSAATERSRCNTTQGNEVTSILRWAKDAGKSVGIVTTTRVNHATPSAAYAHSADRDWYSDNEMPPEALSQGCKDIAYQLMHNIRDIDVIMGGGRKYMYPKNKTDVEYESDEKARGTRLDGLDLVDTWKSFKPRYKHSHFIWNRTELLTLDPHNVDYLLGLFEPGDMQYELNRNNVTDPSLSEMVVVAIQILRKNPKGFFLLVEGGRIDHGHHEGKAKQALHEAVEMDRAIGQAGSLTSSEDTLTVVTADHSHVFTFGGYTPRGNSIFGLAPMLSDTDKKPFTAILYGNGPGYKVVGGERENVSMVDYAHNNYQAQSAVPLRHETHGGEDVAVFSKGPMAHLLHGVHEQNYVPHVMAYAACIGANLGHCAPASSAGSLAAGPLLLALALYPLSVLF
TNAP inh noacc – human TNAP enzyme inhibitors, primary screen, biochemical, luminescent, no phosphate acceptor, uHTS | purified TNAP, CDP-star luminescence, 30 min | AID 1012, 2008 | actives 0.26% (n = 200,000) | Alkaline phosphatase, tissue-nonspecific isozyme (Homo sapiens), P05186 | inhibition, % at 20 µM;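 active means tissue-nonspecific alkaline phosphatase inhibition above about 50% at 20 µM in the single-dose screen, limit read from the data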;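 further: 0% = DMSO negative control and 100% = EDTA positive control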
CHT PAM – CHT positive allosteric modulators, primary screen, cell-based, membrane potential dye, choline EC20 | CHT-expressing cells; stronger effect = higher value; LV-AA mutant CHT in HEK293 cells | High affinity choline transporter 1 (Homo sapiens), Q9GZV3 | actives 0.49% (n = 310,000) | B-score at 10 µM | AID 488977, 2010;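 active means initial fluorescence not abnormally high and integrated response B-score, plate-corrected, over 3 SD above library mean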
TNAP act hiacc – TNAP activators at high phosphate acceptor level, primary screen, biochemical, luminescence, uHTS; Alkaline phosphatase, tissue-nonspecific isozyme (Homo sapiens), P05186; purified TNAP, CDP-star luminescence, 1 M DEA, 30 min; stronger effect = higher value; 0 = EDTA background, 1 = DMSO-only activity; activation factor at 20 µM; 200,000 tested, under 10 active;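 active means activation factor at least 2 at 20 µM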
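system = human TNAP | amount = enzyme diluted 1/800 final | reagent = 100 µM CDP-star substrate | signal = luminescent substrate turnover signal | dosing = one dose, 20 µM | benchmarks = EDTA negative control, DMSO positive control | measure = activation factor | timing = 30 min reaction, room temperature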
CHT act confirm – CHT activators, confirmation, cell-based, membrane potential dye, duplicate | shares compounds with CHT PAM | CHT-expressing cells, membrane potential dye fluorescence (FDSS); % of choline EC20–EC90 response window; HEK293 expressing CHT LV-AA mutant; choline added at its EC20 | activation, % at 10 µM | actives 91% (n = 2,500) | AID 504833, 2011;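 active means primary screen active, with duplicate mean activation above negative control mean plus 3 SD, cut at about 11% in these data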
HEK293 MP dye – membrane potential response in parental HEK293 cells, counter-screen for CHT activator project, cell-based, membrane potential dye | shares compounds with CHT PAM | membrane potential dye fluorescence (FDSS); measured after EC20 choline addition | ratio readout change at 10 µM, hits read low | actives 62% (n = 2,500);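 active means duplicate-averaged ratio beyond 3 SD from buffer wells, up or down, though filed actives are nearly all decreases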
* hit, by the source's call; i = inactive; / = not tested or not shown.

SMILES	CHT block	ABCB6 inh MLPCN	TNAP inh hiacc	TNAP inh noacc	CHT PAM	TNAP act hiacc	CHT act confirm	HEK293 MP dye
CC1(C)CC(=O)C(CSC(=O)c2ccccc2)C(=O)C1	/	100	/	/	/	/	/	/
CCN(CC)c1cc(C)c2cc(NC(=O)c3ccccc3F)ccc2n1	i	100	/	/	i	/	/	/
Cc1ccc2ccccc2c1NC(=O)CNCc1ccccc1	/	97	/	/	/	/	/	/
Cc1ccc(CN2CCSc3ccc(C(=O)NCc4cccnc4)cc32)cc1	i	101	-6	-28	6.9*	1.1	29*	i
CC(C)Cc1ccc(C(C)C(N)=NCCc2ccccc2)cc1 (configuration not stated)	i	100	/	/	13*	/	6	i
COc1ccc(CNC(=S)Nc2cccc(C)c2C)cc1	i	96	-6	-13	i	1.1	/	/
Cc1cccc(NC(=S)N=Nc2c(O)[nH]c3ccccc23)c1	i	91	17	-22	9.5*	0.8	8	i
CCOC(=O)[C@H]1[C@H]2COc3ccc(Br)cc3[C@@H]2N2C(=O)CN(Cc3ccco3)C(=O)[C@@]12C	/	96	/	/	/	/	/	/
CN(Cc1cccnc1)C(=O)c1cc(COc2ccc3c(c2)CCCC3)on1	i	91	/	/	i	/	2	i
CCCCCn1c(SCCN2CCOCC2)nc2c1c(=O)[nH]c(=O)n2C	i	101	-6	-11	i	1.1	39*	-37*
COc1ccc(OC)c(C(c2nnnn2Cc2ccccc2)N2CCN(C3CCCCC3)CC2)c1 (configuration not stated)	i	99	-6	-12	i	1.1	10*	i
O=c1c(-c2ccc(O)cc2O)coc2cc(O)cc(O)c12	i	101	-4	-7	i	1	/	/
CCOc1cc(/C=N/NC(=O)c2cccnc2)cc(Br)c1OCC(N)=O	i	103	-1	-8	i	1	/	/
O=C(O)c1ccccc1C(=O)N1CCN(c2cccc(Cl)c2)CC1	i	94	0	-10	i	1	/	/
CC(C)NC(=O)c1ccc2c(=O)n(C3CCCC3)c(=S)[nH]c2c1	i	101	3	0	i	1	/	/
CN1CCc2c(sc(NC(=O)c3cc(Cl)sc3Cl)c2C(N)=O)C1	i	95	/	/	i	/	22*	i
COc1ccc(Cc2nnc(SCC(=O)c3ccc4c(c3)NC(=O)CO4)o2)cc1	i	100	/	/	i	/	/	/
Cc1cccc(-c2cc3nc(C)cc(NCCCn4ccnc4)n3n2)c1	i	89	-7	-3	9.6*	1.1	51*	-59*
Clc1ccc(Cc2ccccn2)cc1	/	104	/	/	/	/	/	/
Cc1c(CCOC(=O)CC23CC4CC(CC(C4)C2)C3)sc[n+]1CC(=O)c1ccccc1	i	96	31	10	i	0.7	45*	i
COC(=O)C1=C(C(=O)OC)[C@@H]2N(Cc3ccccc3)c3ccccc3[C@@]23C[C@@H](C(=O)OC)N(C(=O)C2CCC2)C3=N1	i	/	/	/	i	/	/	/
CCCCn1c(N)c(N(CCOC)C(=O)c2ccc(COc3ccccc3)o2)c(=O)[nH]c1=O	i	102	/	/	6.7*	/	16*	i
CC(=O)c1c(C)nc2ccccc2c1N	i	101	-6	-14	8.6*	1.1	56*	-44*
Cc1cc(NC(=O)CSc2ccc3nnc(-c4cccs4)n3n2)no1	i	97	-1	-12	9.9*	1	22*	-33*
CC(CC12CC3CC(CC(C3)C1)C2)NCc1ccccc1O (configuration not stated)	i	94	/	/	i	/	5	i
SMILES	CHT block	ABCB6 inh MLPCN	TNAP inh hiacc	TNAP inh noacc	CHT PAM	TNAP act hiacc	CHT act confirm	HEK293 MP dye
Cc1cc(Nc2cccc([N+](=O)[O-])c2)c2cccc(C)c2n1	i	96	/	/	i	/	42*	-52*
COc1ccc(S(=O)(=O)N2CCN(c3ccccc3OC)CC2)cc1C(=O)N1CCCCC1	i	96	/	/	i	/	/	/
COC(=O)[C@H](Cc1ccccc1)NC(=O)NCc1ccc(C)cc1	i	95	/	/	i	/	/	/
CCC1=C(OC(=O)N(CC)CC)N2C(=O)OC(=NCC3CC3)[C@]2(Cc2ccccc2)[C@H]2C1=CC[C@H]1C(=O)N(C)C(=O)[C@H]12	i	98	/	/	7.2*	/	40*	i
c1ccc2c(c1)nc(N1CCOCC1)c1nncn12	i	103	-6	-16	i	1.1	/	/
CC(OC(=O)CC(NC(=O)c1ccccc1Cl)c1ccccc1)C(=O)Nc1cccc(Cl)c1Cl (configuration not stated)	i	106	-4	-22	i	1	31*	i
Cn1ccnc1-c1ccc(-c2nccn2C)cc1	i	97	/	/	10*	/	64*	-76*
Cn1c(=O)c2c(nc(SCCN3CCOCC3)n2C)n(C)c1=O	i	100	/	/	i	/	51*	-51*
Cc1c(N=O)c(-c2ccccc2)n(O)[n+]1[O-]	/	99	/	/	/	/	/	/
CC(C)NS(=O)(=O)c1ccc(OCC(=O)N2CCc3ccccc3C2)cc1	i	101	-3	-4	i	1	/	/
Cc1ccc(Cn2c(SCCN3CCCCC3)nc3c2c(=O)n(C)c(=O)n3C)cc1	i	88	-4	12	i	1	49*	-44*
N#Cc1cccc(NC(=O)CCc2ccc(S(=O)(=O)N3CCOCC3)cc2)c1	/	98	/	/	/	/	/	/
C[C@@H]1CC=C[C@H]2[C@H]1C(=O)N(Cc1ccccc1)[C@H]2c1cccc([N+](=O)[O-])c1	i	93	/	/	6.3*	/	26*	i
N#Cc1c(N)sc2c1CCN(CCc1ccccc1)C2	i	97	-2	-10	i	1	30*	-41*
Cc1ccc2c(c1)sc(-c1ccc(N(C)C)cc1)[n+]2C	i	147	/	/	i	/	/	/

Screening data (PubChem BioAssay)
